Measurements: ChEMBL document CHEMBL4613300, “Pharmacophore-Based Virtual Screening for Identification of Negative Modulators of GLI1 as Potential Anticancer Agents” (ACS Med Chem Lett, 2020)
Activity calls are given as the source filed them. The calls are words filed in the database; no cut-off is given here.

Legend:
Daoy = assay: Antiproliferative activity against human DaOY cells assessed as reduction in cell viability incubated for 72 hrs by trypan blue or crystal violet staining based assay; type: functional; conditions: Homo sapiens, Daoy, 72 h; read-out: IC50
[1] = target: T1, Zinc finger protein GLI1 (Homo sapiens) (UniProt P08151); assay: Inhibition of GLI1 transcriptional activity in human A375 cells assessed as downregulation of Cyclin D1 mRNA expression at 5 uM incubated for 48 hrs by qPCR analysis; type: cell-based; conditions: A-375
T1 sequence (whole entry): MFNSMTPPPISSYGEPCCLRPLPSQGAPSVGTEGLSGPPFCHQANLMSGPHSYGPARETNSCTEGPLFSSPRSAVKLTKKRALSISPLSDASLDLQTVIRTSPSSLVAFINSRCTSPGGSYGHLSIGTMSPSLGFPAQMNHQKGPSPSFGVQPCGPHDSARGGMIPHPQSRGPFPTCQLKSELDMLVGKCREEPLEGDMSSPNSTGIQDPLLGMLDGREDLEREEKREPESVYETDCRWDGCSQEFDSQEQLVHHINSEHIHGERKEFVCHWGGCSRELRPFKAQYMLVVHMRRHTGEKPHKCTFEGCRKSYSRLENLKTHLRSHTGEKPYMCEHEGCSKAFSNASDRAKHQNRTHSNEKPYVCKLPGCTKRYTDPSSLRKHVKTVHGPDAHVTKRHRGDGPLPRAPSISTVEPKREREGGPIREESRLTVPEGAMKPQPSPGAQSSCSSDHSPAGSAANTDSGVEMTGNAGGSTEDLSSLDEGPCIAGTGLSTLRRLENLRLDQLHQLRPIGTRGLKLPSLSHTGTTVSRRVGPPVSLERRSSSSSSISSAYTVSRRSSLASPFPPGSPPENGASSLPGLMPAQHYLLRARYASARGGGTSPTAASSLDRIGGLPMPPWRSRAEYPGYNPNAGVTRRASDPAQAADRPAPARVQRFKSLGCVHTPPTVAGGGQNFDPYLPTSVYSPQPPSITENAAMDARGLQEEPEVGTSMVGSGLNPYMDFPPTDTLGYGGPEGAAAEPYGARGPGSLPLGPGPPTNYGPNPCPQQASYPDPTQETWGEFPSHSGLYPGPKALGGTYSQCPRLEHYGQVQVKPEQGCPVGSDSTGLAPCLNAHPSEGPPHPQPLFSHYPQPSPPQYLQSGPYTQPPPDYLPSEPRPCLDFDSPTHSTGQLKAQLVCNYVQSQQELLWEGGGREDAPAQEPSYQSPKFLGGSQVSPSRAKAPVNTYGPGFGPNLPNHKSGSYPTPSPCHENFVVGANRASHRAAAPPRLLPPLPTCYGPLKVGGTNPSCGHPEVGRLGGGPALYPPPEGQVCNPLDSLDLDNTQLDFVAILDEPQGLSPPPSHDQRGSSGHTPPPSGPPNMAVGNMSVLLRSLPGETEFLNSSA
In short: (§1)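 A375 cells treated with compound (5 μM) or DMSO for 48 h. mRNA measured by qPCR as gene/(mean of HPRT and EIF2α) ratio, DMSO control set to 1. Mean ± SD.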

[2] = target: T1, Zinc finger protein GLI1 (Homo sapiens); assay: Inhibition of GLI1 transcriptional activity in human A375 cells assessed as downregulation of GLI2 mRNA expression at 5 uM incubated for 48 hrs by qPCR analysis; type: cell-based; conditions: A-375; in short: as §1
[3] = target: T2, Zinc finger protein GLI1 (Mus musculus) (UniProt P47806); assay: Inhibition of GLI1 transcriptional activity in HH-responsive mouse NIH3T3 cells assessed as reduction in GLI1 protein expression at 5 uM incubated for 48 hrs in presence of SAG by Western blot analysis; type: cell-based
T2 sequence (whole entry): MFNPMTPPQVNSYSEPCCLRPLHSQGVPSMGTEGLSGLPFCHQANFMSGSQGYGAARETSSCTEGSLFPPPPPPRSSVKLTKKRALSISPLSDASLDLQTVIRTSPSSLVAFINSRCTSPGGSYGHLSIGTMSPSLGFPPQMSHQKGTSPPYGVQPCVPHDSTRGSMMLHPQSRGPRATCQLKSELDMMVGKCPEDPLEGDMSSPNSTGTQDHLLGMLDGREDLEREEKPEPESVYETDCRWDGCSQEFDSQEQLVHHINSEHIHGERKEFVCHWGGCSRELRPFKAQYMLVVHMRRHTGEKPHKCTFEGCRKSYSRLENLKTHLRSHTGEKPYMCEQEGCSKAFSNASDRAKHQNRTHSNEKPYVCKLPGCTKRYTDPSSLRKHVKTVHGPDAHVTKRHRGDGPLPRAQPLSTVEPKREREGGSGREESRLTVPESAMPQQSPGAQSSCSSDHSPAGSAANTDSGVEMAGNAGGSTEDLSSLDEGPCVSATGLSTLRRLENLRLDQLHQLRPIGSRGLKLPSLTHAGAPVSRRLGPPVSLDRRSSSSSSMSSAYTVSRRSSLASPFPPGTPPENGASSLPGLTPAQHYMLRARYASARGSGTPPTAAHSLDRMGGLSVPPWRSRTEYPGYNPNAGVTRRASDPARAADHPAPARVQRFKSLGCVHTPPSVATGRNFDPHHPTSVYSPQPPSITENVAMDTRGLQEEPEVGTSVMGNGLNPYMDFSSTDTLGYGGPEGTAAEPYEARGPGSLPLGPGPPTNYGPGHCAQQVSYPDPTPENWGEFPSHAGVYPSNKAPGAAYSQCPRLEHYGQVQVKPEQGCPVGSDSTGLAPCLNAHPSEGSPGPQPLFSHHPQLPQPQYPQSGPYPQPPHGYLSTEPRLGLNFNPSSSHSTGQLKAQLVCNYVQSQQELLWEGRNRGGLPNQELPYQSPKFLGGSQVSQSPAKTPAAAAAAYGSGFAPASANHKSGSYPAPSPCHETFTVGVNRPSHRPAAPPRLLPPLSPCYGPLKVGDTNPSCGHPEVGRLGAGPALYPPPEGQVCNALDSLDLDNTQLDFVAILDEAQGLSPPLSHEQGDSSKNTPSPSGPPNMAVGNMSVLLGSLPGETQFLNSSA
In short: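 Murine NIH3T3 cells given 100 nM SAG plus compound (5 μM) or DMSO for 48 h. Endogenous GLI1 protein measured by Western blot with HSP90 as loading control, band quantified against SAG-treated cells.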

[4] = target: T2, Zinc finger protein GLI1 (Mus musculus); assay: Inhibition of GLI1 transcriptional activity in HH-responsive mouse NIH3T3 cells assessed as reduction in SAG-induced luciferase activity at 5 uM incubated for 48 hrs by luciferase reporter gene assay relative to control; type: cell-based
In short: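 HH-responsive NIH3T3 cells carrying a GLI-dependent firefly luciferase reporter with renilla control, treated 48 h with 100 nM SAG plus compound (5 μM). Firefly/renilla ratio normalised to SAG-only cells set at 100%, reported as percent inhibition.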

[5] = target: T1, Zinc finger protein GLI1 (Homo sapiens); assay: Inhibition of GLI1 transcriptional activity in human A375 cells assessed as downregulation of HIP1 mRNA expression at 5 uM incubated for 48 hrs by qPCR analysis; type: cell-based; conditions: A-375; in short: as §1
MCF-10A = assay: Cytotoxicity against human MCF10A cells assessed as reduction in cell viability incubated for 72 hrs by trypan blue or crystal violet staining based assay
A-375 [6] = assay: Antiproliferative activity against human A375 cells transfected with lentivrus-encoding shRNA against GLI2 assessed as reduction in cell viability incubated for 72 hrs by trypan blue or crystal violet staining based assay; type: functional
In short: (§2)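 A375 melanoma cells transduced with control lentivirus (LV-c), LV-shGLI1 or LV-shGLI2, with knockdown checked by Western blot (HSP90 loading control). Cells treated with DMSO or compound at the indicated doses for 72 h, then viability read. Values are mean ± SD of at least three independent experiments.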

[7] = target: T1, Zinc finger protein GLI1 (Homo sapiens); assay: Inhibition of GLI1 transcriptional activity in human A375 cells assessed as downregulation of GLI1 mRNA expression at 5 uM incubated for 48 hrs by qPCR analysis; type: cell-based; conditions: A-375; in short: as §1
A-375 [8] = assay: Antiproliferative activity against human A375 cells transfected with lentivrus-encoding shRNA against GLI1 assessed as reduction in cell viability incubated for 72 hrs by trypan blue or crystal violet staining based assay; type: functional; in short: as §2
A-375 [9] = assay: Antiproliferative activity against human A375 cells assessed as reduction in cell viability incubated for 72 hrs by trypan blue or crystal violet staining based assay; type: functional; conditions: Homo sapiens, A-375, 72 h; read-out: IC50
[10] = target: T1, Zinc finger protein GLI1 (Homo sapiens); assay: Inhibition of GLI1 transcriptional activity in human A375 cells assessed as downregulation of PTCH1 mRNA expression at 5 uM incubated for 48 hrs by qPCR analysis; type: cell-based; conditions: A-375; in short: as §1

`CCOC(=O)c1c(-c2ccccc2)csc1NC(NC(=O)CC)C(Cl)(Cl)Cl` (configuration not stated) was tested, and the IC50 (Daoy) was 6 µM, the inhibition [1] was “Active” and the inhibition [2] was “Active”. For the same molecule, the inhibition [3] was “Active”, the inhibition [4] was 42% and the inhibition [5] was “Active”. For the same molecule, the Activity (MCF-10A) was “Non-Toxic”, the Activity (A-375 [6]) was “inactive” and the inhibition [7] was “Active”. For the same molecule, the Activity (A-375 [8]) was “inactive”, the IC50 (A-375 [9]) was 4.1 µM and the inhibition [10] was “Active”.
